{"source": "ChEMBL document CHEMBL1124397", "about": "“A novel class of \"GABAergic\" agents: 1-aryl-3-(aminoalkylidene)oxindoles” (J Med Chem, 1989)", "key": {"Mus musculus [1]": {"test_system": "Mus musculus", "test": "Ability to displace [3H]Flunitrazepam ([3H]-FNP) binding to mouse brain after intraperitoneal administration at a dose […]", "format": "functional"}, "[2]": {"target": "GABA-A receptor; anion channel (Rattus norvegicus) (UniProt O09028+P15431+P18506+P18508+P19969+P20236+P23574+P23576+P28471+P28473+P30191+P62813+P63079+P63138+Q91ZM7+Q9ES14)", "test": "Antagonism of mercaptopropionic acid (MPA) induced convulsions in mouse", "format": "functional, organism-based"}, "Mus musculus [3]": {"test_system": "Mus musculus", "test": "Activity tested to antagonise cyclic GMP after administration of isoniazid in mouse brain", "format": "functional"}, "[4]": {"test": "(§1) Toxicity was measured in mouse by intraperitoneal administration", "conditions": "in vivo, ip", "in_short": "(§2)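 Mouse LD50 in mg/kg after sc or ip dosing, by the route named in each line.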"}, "[5]": {"test": "Toxicity measured in mouse by subcutaneous administration", "format": "organism-based", "conditions": "in vivo, sc", "in_short": "as §2"}, "Mus musculus [6]": {"test_system": "Mus musculus", "test": "Compound was tested for enhancement of [3H]Flunitrazepam ([3H]FNP) binding to mouse brain after intraperitoneal administration at a dose of 1000uM/kg, expressed as percent of control", "format": "functional", "in_short": "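Groups of five mice got the test compound or vehicle ip at the stated dose, 1 h (60 min) before iv [3H]FNP at 200 μCi/kg. Mice were killed by cervical dislocation 20 min after [3H]FNP. Brains were frozen, weighed and homogenized in 40 volumes ice-cold 50 mM Tris-HCl pH 7.7. Triplicate 1.0-mL samples were filtered on glass fiber and washed with cold buffer. Bound radioactivity was counted and expressed as % of vehicle-treated mice.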"}, "Mus musculus [7]": {"test_system": "Mus musculus", "test": "as §1", "format": "organism-based", "conditions": "in vivo, ip", "in_short": "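Mice were dosed intraperitoneally and observed for 7 days after drug administration to estimate the LD50.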"}, "Mus musculus [8]": {"test_system": "Mus musculus", "test": "Activity to antagonise mercaptopropionic acid (MPA) induced convulsions in mouse after subcutaneous administration", "format": "functional", "conditions": "sc", "in_short": "(§3)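 Male Swiss CD mice (17–21 g), fasted 18 h, in groups of five. […] One hour later MPA 32 mg/kg ip. Protection meant no convulsions during 10 min of observation.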"}, "Mus musculus [9]": {"test_system": "Mus musculus", "test": "Ability to displace [3H]Flunitrazepam ([3H]FNP) binding to mouse brain after intraperitoneal administration at a dose 32uMl/kg, expressed as percent of control", "format": "functional", "in_short": "(§4)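 Mice in groups of five received test compound or vehicle ip 1 h before 200 μCi/kg [3H]FNP iv and were killed 20 min later. Brains were homogenized in 40 volumes of ice-cold 50 mM Tris-HCl pH 7.7. Triplicate 1.0-mL samples were filtered on glass fiber, washed with cold buffer and counted. Bound FNP is given as % of vehicle-treated mice.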"}, "Mus musculus [10]": {"test_system": "Mus musculus", "test": "Activity to antagonise mercaptopropionic acid (MPA) induced convulsions in mouse after subcutaneous administration; value ranges from 3.2-5.6", "format": "functional", "conditions": "sc", "in_short": "as §3"}, "Mus musculus [11]": {"test_system": "Mus musculus", "test": "Activity to antagonise cyclic GMP after administration of isoniazid in mouse brain; value ranges from 0.3-1", "format": "functional"}, "Mus musculus [12]": {"test_system": "Mus musculus", "test": "Activity to antagonise mercaptopropionic acid (MPA) induced convulsions in mouse after intraperitoneal administration", "format": "functional", "conditions": "ip"}, "Mus musculus [13]": {"test_system": "Mus musculus", "test": "Compound was tested for enhancement of [3H]flunitrazepam ([3H]-FNP) binding to mouse brain after intraperitoneal administration at a dose of 100uM/kg, expressed as percent of control", "format": "functional", "in_short": "as §4"}, "Mus musculus [14]": {"test_system": "Mus musculus", "test": "Compound was tested for enhancement of [3H]Flunitrazepam ([3H]-FNP) binding to mouse brain after intraperitoneal administration at a dose of 3.2uM/kg, expressed as percent of control", "format": "functional", "in_short": "as §4"}, "Mus musculus [15]": {"test_system": "Mus musculus", "test": "Compound was tested for enhancement of [3H]Flunitrazepam ([3H]FNP) binding to mouse brain after intraperitoneal administration at a dose of 32uM/kg, expressed as percent of control", "format": "functional", "in_short": "as §4"}, "P23576": {"test_system": "P23576", "sequence (P23576 whole entry)": "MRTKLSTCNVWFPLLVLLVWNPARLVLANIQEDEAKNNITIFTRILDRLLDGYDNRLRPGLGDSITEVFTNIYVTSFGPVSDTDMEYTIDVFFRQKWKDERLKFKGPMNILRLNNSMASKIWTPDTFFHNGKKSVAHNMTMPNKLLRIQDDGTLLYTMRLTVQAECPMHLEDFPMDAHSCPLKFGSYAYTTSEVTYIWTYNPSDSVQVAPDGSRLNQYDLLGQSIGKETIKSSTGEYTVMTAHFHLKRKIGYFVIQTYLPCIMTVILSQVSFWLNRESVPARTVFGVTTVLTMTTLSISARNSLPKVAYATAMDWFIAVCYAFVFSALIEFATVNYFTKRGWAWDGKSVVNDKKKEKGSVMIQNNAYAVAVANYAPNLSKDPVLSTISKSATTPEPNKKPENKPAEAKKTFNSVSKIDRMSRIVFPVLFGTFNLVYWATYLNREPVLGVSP", "test": "Administered at a dose 320 umol/kg intraperitoneally before [3H]Flunitrazepam ([3H]-FNP) in mouse brain expressed as percent of control", "format": "functional, tissue-based", "in_short": "as §4"}, "Mus musculus [16]": {"test_system": "Mus musculus", "test": "Activity to antagonise mercaptopropionic acid (MPA) induced convulsions in mouse after subcutaneous administration; the value ranges from 32-100", "format": "functional", "conditions": "sc", "in_short": "as §3"}, "[17]": {"test": "Ability to displace [3H]flunitrazepam ([3H]-FNP) binding to mouse brain after intraperitoneal administration at a dose 320 umol/kg", "format": "functional, organism-based", "conditions": "at 320 µmol/kg", "in_short": "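Mice in groups of five got test agent or vehicle ip 1 h before iv [3H]FNP at 200 μCi/kg, then were killed 20 min later by cervical dislocation. Brains were frozen and homogenized in 40 volumes of ice-cold 50 mM Tris-HCl pH 7.7. Triplicate samples were filtered on glass fiber, washed with cold buffer and counted. Bound label is expressed as % of vehicle-treated mice.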"}, "Mus musculus [18]": {"test_system": "Mus musculus", "test": "Activity to antagonise cyclic GMP after administration of isoniazid in mouse brain; value ranges from 0.1-0.3", "format": "functional"}, "Mus musculus [19]": {"test_system": "Mus musculus", "test": "Compound was tested for enhancement of [3H]Flunitrazepam ([3H]FNP) binding to mouse brain after intraperitoneal administration at a dose of 10 uM/kg, expressed as percent of control", "format": "functional", "in_short": "as §4"}, "[20]": {"test": "Toxicity was measured in mouse by intraperitoneal administration; value ranges from 3.2-10", "conditions": "in vivo, ip", "in_short": "as §2"}}}
{"molecule": "CN1C(=O)CN=C(c2ccccc2)c2cc(Cl)ccc21", "note": "[DIAZEPAM]", "values": [{"measurement": "Control", "setting": "Mus musculus [1]", "result": 66, "unit": "%"}, {"measurement": "ED50", "setting": "[2]", "result": 0.7, "unit": "mg/kg"}, {"measurement": "ED50", "setting": "Mus musculus [3]", "result": "< 0.9", "unit": "mg/kg"}]}
{"molecule": "CCCC(CCC)C(=O)[O-].[Na+]", "note": "[VALPROATE SODIUM]", "values": [{"measurement": "ED50", "setting": "[2]", "result": 212, "unit": "mg/kg"}, {"measurement": "LD50", "setting": "[4]", "result": "> 1000", "unit": "mg/kg"}, {"measurement": "LD50", "setting": "[5]", "result": "> 1000", "unit": "mg/kg"}, {"measurement": "Control", "setting": "Mus musculus [6]", "result": 128, "unit": "%"}]}
{"molecule": "CCCCNc1c(C(=O)OCC)c(C)nc2c1cnn2CC", "note": "[TRACAZOLATE]", "values": [{"measurement": "ED50", "setting": "Mus musculus [3]", "result": "~3", "unit": "mg/kg"}, {"measurement": "ED50", "setting": "Mus musculus [7]", "result": "> 1000", "unit": "mg/kg"}, {"measurement": "ED50", "setting": "Mus musculus [8]", "result": "> 100", "unit": "mg/kg"}]}
{"molecule": "COc1ccc(N2C(=O)/C(=C3/CCCN3C)c3ccccc32)cc1", "values": [{"measurement": "Control", "setting": "Mus musculus [9]", "result": 103, "unit": "%"}, {"measurement": "ED50", "setting": "Mus musculus [10]", "result": 5.6, "unit": "mg/kg"}, {"measurement": "ED50", "setting": "Mus musculus [11]", "result": 1, "unit": "mg/kg"}, {"measurement": "ED50", "setting": "Mus musculus [12]", "result": "~3.2", "unit": "mg/kg"}, {"measurement": "Control", "setting": "Mus musculus [13]", "result": 192, "unit": "%"}, {"measurement": "Control", "setting": "Mus musculus [14]", "result": 105, "unit": "%"}, {"measurement": "Control", "setting": "Mus musculus [15]", "result": 125, "unit": "%"}, {"measurement": "Control", "setting": "P23576", "result": 211, "unit": "%"}, {"measurement": "LD50", "setting": "[4]", "result": "> 320", "unit": "mg/kg"}, {"measurement": "LD50", "setting": "[5]", "result": "> 1000", "unit": "mg/kg"}]}
{"molecule": "COc1cccc(N2C(=O)/C(=C3/CCCN3C)c3ccccc32)c1", "values": [{"measurement": "ED50", "setting": "Mus musculus [16]", "result": 100, "unit": "mg/kg"}, {"measurement": "Control", "setting": "P23576", "result": 214, "unit": "%"}]}
{"molecule": "CN(C)/C=C1\\C(=O)N(c2ccc(Cl)c(Cl)c2)c2ccccc21", "values": [{"measurement": "[3H]flunitrazepam binding", "setting": "[17]", "result": 144, "unit": "%"}, {"measurement": "ED50", "setting": "[2]", "result": "> 100", "unit": "mg/kg"}, {"measurement": "ED50", "setting": "Mus musculus [18]", "result": 0.1, "unit": "mg/kg"}]}
{"molecule": "CN1CCC/C1=C1/C(=O)N(c2cccc(Cl)c2)c2ccccc21", "values": [{"measurement": "ED50", "setting": "[2]", "result": "> 100", "unit": "mg/kg"}, {"measurement": "ED50", "setting": "Mus musculus [12]", "result": "~3.2", "unit": "mg/kg"}, {"measurement": "Control", "setting": "Mus musculus [13]", "result": 132, "unit": "%"}, {"measurement": "Control", "setting": "Mus musculus [19]", "result": 105, "unit": "%"}, {"measurement": "Control", "setting": "Mus musculus [15]", "result": 105, "unit": "%"}, {"measurement": "Control", "setting": "P23576", "result": 192, "unit": "%"}, {"measurement": "LD50", "setting": "[4]", "result": "> 320", "unit": "mg/kg"}, {"measurement": "LD50", "setting": "[5]", "result": "> 1000", "unit": "mg/kg"}]}
{"molecule": "NCc1cc(O)no1", "note": "[MUSCIMOL]", "values": [{"measurement": "ED50", "setting": "Mus musculus [3]", "result": 1.5, "unit": "mg/kg"}, {"measurement": "LD50", "setting": "[20]", "result": 3.2, "unit": "mg/kg"}, {"measurement": "LD50", "setting": "[5]", "result": 4.2, "unit": "mg/kg"}, {"measurement": "ED50", "setting": "Mus musculus [8]", "result": 0.7, "unit": "mg/kg"}]}
